Data set [1] addresses T1, D(2) dopamine receptor (Homo sapiens, UniProt P14416). The data set can be described thus: Displacement of [3H]spiperone from dopamine D2long receptor in CHO cells. It counts as cell-based. In short, it runs like this: (§1)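 Competition binding used membranes from stably transfected CHO cells expressing human D2long, D2short, D3 or D4.4 receptor, with [³H]spiperone at 0.1 nM final.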

For another data set, the target named is T2, D(4) dopamine receptor (Homo sapiens, UniProt P21917).
T2 sequence (P21917 whole entry): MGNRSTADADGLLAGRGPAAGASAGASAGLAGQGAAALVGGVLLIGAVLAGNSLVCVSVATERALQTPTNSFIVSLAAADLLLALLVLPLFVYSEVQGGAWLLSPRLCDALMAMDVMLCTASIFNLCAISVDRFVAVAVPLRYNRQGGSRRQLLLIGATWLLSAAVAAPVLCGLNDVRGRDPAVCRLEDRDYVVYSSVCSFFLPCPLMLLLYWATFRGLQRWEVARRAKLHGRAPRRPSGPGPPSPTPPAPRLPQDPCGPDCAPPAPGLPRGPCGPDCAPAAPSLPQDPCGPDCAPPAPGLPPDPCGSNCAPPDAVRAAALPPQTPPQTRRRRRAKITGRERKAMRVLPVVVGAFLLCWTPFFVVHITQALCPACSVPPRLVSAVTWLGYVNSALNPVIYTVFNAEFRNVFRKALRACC
The data set can be described thus: Displacement of [3H]spiperone from dopamine D4.4 receptor in CHO cells. The format is cell-based. The procedure, abridged:
as §1

Data set [2] is described as follows: Displacement of [3H]8HO-DPAT from serotonin 5-HT1A receptor in pig cortical membrane.
A short description of data set [3]: Lipophilicity, log D at pH 7.4. The following applies: buffer.
For the next data set, the target named is D(3) dopamine receptor (Homo sapiens, UniProt P35462). Nature of the data set: Displacement of [3H]spiperone from dopamine D3 receptor in CHO cells. The format is cell-based. In short, it runs like this:
as §1

A short description of data set [4]: Displacement of [3H]ketanserin from serotonin 5-HT2 receptor in pig cortical membrane.
Another data set addresses D(1A) dopamine receptor (Sus scrofa, UniProt P50130). Nature of the data set: Displacement of [3H]SCH23990 from dopamine D1 receptor in pig striatal membrane. The format is cell membranes, Striatum.
The target in data set [5] is T1, D(2) dopamine receptor. Nature of the data set: Displacement of [3H]spiperone from dopamine D2short receptor in CHO cells. The format is cell-based. The procedure, abridged: as §1
Data set [6] is described as follows: Displacement of [3H]prazosin from adrenergic-alpha-1 receptor in pig cortical membrane.

T1 sequence (P14416 whole entry): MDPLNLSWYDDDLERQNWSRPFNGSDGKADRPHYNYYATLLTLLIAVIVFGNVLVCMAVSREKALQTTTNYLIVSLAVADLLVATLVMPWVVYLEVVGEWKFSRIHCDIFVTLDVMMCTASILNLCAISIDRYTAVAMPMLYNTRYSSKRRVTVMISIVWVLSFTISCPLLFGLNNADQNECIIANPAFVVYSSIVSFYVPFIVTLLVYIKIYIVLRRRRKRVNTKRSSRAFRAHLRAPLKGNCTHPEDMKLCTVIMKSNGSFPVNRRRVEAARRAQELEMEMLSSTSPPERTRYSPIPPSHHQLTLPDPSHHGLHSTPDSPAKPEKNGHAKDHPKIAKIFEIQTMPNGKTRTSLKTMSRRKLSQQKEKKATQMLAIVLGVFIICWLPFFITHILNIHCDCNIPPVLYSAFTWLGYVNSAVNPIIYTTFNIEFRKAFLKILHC
D(3) dopamine receptor, sequence (P35462 whole entry): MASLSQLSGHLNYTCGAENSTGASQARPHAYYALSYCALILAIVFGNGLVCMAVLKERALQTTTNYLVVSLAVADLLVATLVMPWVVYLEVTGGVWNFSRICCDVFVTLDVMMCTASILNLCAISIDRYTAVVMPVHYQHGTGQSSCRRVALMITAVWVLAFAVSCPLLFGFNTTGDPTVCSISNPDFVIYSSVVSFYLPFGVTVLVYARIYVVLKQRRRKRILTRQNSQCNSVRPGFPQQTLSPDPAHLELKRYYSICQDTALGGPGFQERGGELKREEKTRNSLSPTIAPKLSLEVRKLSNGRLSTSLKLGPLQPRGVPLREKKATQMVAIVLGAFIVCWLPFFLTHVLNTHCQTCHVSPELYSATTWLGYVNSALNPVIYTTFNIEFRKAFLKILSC
D(1A) dopamine receptor, sequence (P50130 whole entry): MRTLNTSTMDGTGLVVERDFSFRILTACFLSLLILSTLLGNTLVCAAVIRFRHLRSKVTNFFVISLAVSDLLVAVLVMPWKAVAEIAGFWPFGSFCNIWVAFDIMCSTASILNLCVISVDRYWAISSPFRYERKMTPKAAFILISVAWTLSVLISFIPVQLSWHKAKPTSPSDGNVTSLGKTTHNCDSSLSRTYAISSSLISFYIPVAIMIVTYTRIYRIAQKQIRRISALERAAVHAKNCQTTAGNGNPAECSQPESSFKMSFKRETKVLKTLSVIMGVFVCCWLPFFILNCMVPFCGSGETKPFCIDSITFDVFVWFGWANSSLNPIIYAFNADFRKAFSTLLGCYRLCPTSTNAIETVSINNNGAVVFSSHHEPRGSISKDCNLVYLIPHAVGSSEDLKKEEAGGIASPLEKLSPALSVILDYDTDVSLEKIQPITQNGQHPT

On to `C=CCN1CCC[C@H]1CNC(=O)c1cc(Br)cc(OC)c1OC`, for which the Ki on D(2) dopamine receptor [1] was 0.85 nM; on D(4) dopamine receptor, 210 nM; in data set [2] it was 140 nM; on D(3) dopamine receptor, 0.6 nM; in data set [4], 1100 nM; at D(1A) dopamine receptor, 13000 nM. The values for the Ki (on D(2) dopamine receptor [5]; in [6]) were 0.88 nM and 1600 nM, respectively. This compound came in with a logD in [3] of 2.83.

On to `C=CCN1CCC[C@H]1CNC(=O)c1cc(I)cc(OC)c1OC`, for which the Ki is 0.68 nM on D(2) dopamine receptor [1]; 250 nM on D(4) dopamine receptor; 150 nM in data set [2]; 0.46 nM at D(3) dopamine receptor; 490 nM in [4]; 18000 nM on D(1A) dopamine receptor. In addition, the results for the Ki (at D(2) dopamine receptor [5]; in [6]) were 0.74 nM and 1100 nM, respectively. In [3], the pH-dependent lipophilicity (logD) was 2.91.

On to `C=CCN1CCC[C@H]1CNC(=O)c1cc(I)ccc1OC`, for which the Ki came out at 14 nM on D(2) dopamine receptor [1]; 630 nM at D(4) dopamine receptor; 170 nM in data set [2]; 11 nM at D(3) dopamine receptor; 2400 nM in data set [4]; 13000 nM on D(1A) dopamine receptor. The figures for the Ki (at D(2) dopamine receptor [5]; in data set [6]) were 15 nM and 2000 nM, respectively. Besides, the logD in data set [3] came to 2.81.

Turning to `C=CCN1CCC[C@H]1CNC(=O)c1cc(Br)ccc1OC`, the Ki at D(2) dopamine receptor [1] came out at 23 nM; at D(4) dopamine receptor, 1700 nM; in data set [2], 230 nM; at D(3) dopamine receptor it was 22 nM; in [4] it was 2100 nM; on D(1A) dopamine receptor it was 17000 nM. For the same compound, the values for the inhibition constant (Ki) (at D(2) dopamine receptor [5]; in data set [6]) were 27 nM and 2000 nM, respectively. The logD in data set [3] was 2.71.

In the case of `C=CCN1CCC[C@H]1CNC(=O)c1cc(CCCF)ccc1OC`, the Ki at D(2) dopamine receptor [1] worked out at 30 nM; at D(4) dopamine receptor, 3000 nM; in data set [2] it was 2300 nM; on D(3) dopamine receptor it was 33 nM; in [4], 4500 nM; on D(1A) dopamine receptor, 30000 nM. The Ki was 30 nM at D(2) dopamine receptor [5] and 1900 nM in [6]. The compound further yielded a logD in data set [3] of 2.63.

In the case of `C=CCN1CCC[C@H]1CNC(=O)c1cc(CCCF)cc(OC)c1OC` [FALLYPRIDE], the Ki at D(2) dopamine receptor [1] is 2.2 nM; on D(4) dopamine receptor it was 1300 nM; in data set [2], 1100 nM; in [4], 3700 nM; at D(1A) dopamine receptor it was 18000 nM; on D(2) dopamine receptor [5] it was 2.1 nM. In addition, the Ki in [6] turned out to be 970 nM. In [3], this compound showed a logD of 2.66.

Take `CCN1CCC[C@H]1CNC(=O)c1c(OC)ccc(I)c1O` [IOLOPRIDE]: the Ki is 4.2 nM at D(2) dopamine receptor [1]; 570 nM on D(4) dopamine receptor; 1100 nM in data set [2]; 4.2 nM at D(3) dopamine receptor; 2000 nM in data set [4]; 12000 nM at D(1A) dopamine receptor. Besides, the Ki on D(2) dopamine receptor [5] turned out to be 4.2 nM; in data set [6] it was 1900 nM. For the same compound, in data set [3], the logD is 3.13.

In the case of `CCN1CCC[C@H]1CNC(=O)c1c(O)c(Cl)cc(Cl)c1OC` [RACLOPRIDE], the Ki on D(4) dopamine receptor worked out at 3100 nM; in [2], 4400 nM; on D(3) dopamine receptor, 15 nM; in data set [4], 3500 nM; on D(1A) dopamine receptor it was 37000 nM; in data set [6], 3000 nM.

Values taken from ChEMBL document CHEMBL1139804, “In vitro affinities of various halogenated benzamide derivatives as potential radioligands for non-invasive quantification of D(2)-like dopamine receptors” (Bioorg Med Chem, 2007).
